RAM network inh: inhibitors of the yeast RAM network; hit rate 1.8% among 190,000; S. cerevisiae dse1pr::URA3 reporter, 5-FOA growth OD615, 2 d; analog-sensitive cbk1-as2 kinase mutant strain; inhibition, % at 50 µM;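 active = inhibition above a set limit, 3 SD over mean compound inhibition, cut at about 8.4% in these data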;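 also: 0% = DMSO-only wells with no growth and 100% = 10 µM 1-NA-PP1 full growth; inhibition rescues growth on 5-FOA so higher OD means more RAM inhibition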
Yeast life ext: extends the lifespan of yeast; S. cerevisiae growth with nicotinamide, OD615; deaD strain in restrictive glucose medium; inhibition of the nicotinamide effect, % at 10 µM; hit rate 0.68% among 130,000; AID 775;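 active = inhibition above a set limit, placed 3 SD over the median of all compounds, cut at about 26% in these data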;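 also: 0% = nicotinamide-treated wells and 100% = cells grown without nicotinamide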
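Assay system: engineered S. cerevisiae DeaD replicative-lifespan strain, galactose-grown log-phase cells; Buffer or medium: CSMM-D glucose medium, restrictive; Probe or stimulus: nicotinamide 1.5 mM; Compound: single dose 10 µM compound, 0.25% DMSO; Schedule: 4 h preincubation then 48 h treatment at 30 °C; Technique: OD615 measurement.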
DAT uptake mod: human DAT dopamine uptake with cocaine, either direction; Q01959; LLC-PK1 hDAT cells, [14C]-dopamine uptake with cocaine IC80; actives deviate in either direction; B-score at 10 µM; hit rate 1.3% among 110,000; AID 449768;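 active = Z score or B-score, a plate-position-corrected score, falls beyond the plate's 99.7% confidence bounds, in either direction; inactive = both scores lie inside the 99.7% bounds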;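 also: scored against the spread of the other compound wells on the same plate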
Target sequence (Q01959 whole entry, looked up): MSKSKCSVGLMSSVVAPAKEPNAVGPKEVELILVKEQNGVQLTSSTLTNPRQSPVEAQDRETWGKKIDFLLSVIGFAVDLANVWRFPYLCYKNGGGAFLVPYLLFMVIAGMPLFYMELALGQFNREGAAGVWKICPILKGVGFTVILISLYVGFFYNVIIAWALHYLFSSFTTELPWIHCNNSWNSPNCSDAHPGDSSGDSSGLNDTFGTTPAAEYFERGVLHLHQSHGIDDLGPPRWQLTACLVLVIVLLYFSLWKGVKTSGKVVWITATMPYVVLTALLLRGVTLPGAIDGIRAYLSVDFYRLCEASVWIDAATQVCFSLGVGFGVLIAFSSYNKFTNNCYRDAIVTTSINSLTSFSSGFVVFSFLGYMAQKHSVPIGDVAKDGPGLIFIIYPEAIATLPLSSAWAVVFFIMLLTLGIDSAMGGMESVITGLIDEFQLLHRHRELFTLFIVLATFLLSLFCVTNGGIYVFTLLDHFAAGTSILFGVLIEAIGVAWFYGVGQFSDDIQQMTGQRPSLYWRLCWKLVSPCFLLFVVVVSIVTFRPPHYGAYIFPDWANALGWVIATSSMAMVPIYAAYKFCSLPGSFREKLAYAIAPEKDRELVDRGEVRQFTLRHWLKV
WT yeast gro inh: growth inhibition of WT yeast, mitochondrial fusion screen. mitochondrial fusion phenotypic screen, WT strain. inhibition, % at 10 µM. hit rate 2.1% among 190,000. AID 1362; in the data active = inhibition above about 58%; tested in S. cerevisiae
Measles CPE: protection of cells from measles virus. hit rate 1.5% among 140,000. protection (pct of control), % at 4 µM. Measles virus-infected cells, CPE protection, absorbance; in the data active = protection mostly above about 24%, no sharp cut-off; inactive = mostly below about 26%
Yeast growth inh: chemicals that inhibit yeast BB579 growth in restrictive medium (lifespan-shortening candidates). S. cerevisiae BB579 growth, OD615, 48 h. hit rate 0.51% among 140,000. inhibition, % at 10 µM;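 active = inhibition above a set limit, 3 SD over the mean compound inhibition, cut at about 44% in these data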
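Detection: OD615 turbidity measurement; Material: Saccharomyces cerevisiae DeaD strain BB579, replicative lifespan model yeast; Timing: 48 h exposure, 30 °C; Doses: single 10 µM dose; Medium: CSMM-D restrictive synthetic medium containing dextrose (glucose); Controls: amphotericin B at 10 µg/mL as positive control.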
Numbers without * were called inactive; . = no result given. Only some compounds are listed: those with a hit (about 6.1% of all), similar ones and a draw of the others.

SMILES	RAM network inh	Yeast life ext	DAT uptake mod	WT yeast gro inh	Measles CPE	Yeast growth inh
CCC(C)NS(=O)(=O)c1ccc(NC(=O)C(Sc2ccccc2)c2ccccc2)cc1 (stereo not given)	1	4	.	10	32*	-9
CCOc1ccc(N(CC(=O)NCCC2=CCCCC2)S(=O)(=O)c2ccccc2)cc1	6	.	.	14	.	.
S=C1NC2(CCCCC2)NN1c1ccccc1	-1	.	.	44	.	.
OCCNCc1ccc(OCc2ccc(Cl)cc2Cl)cc1	0	.	.	75*	.	.
O=C(N/N=C/c1ccc2c(c1)OCO2)C(=O)Nc1ccc2ccccc2c1	3	.	.	3	.	.
COc1ccc(C)cc1N(C(=O)COc1cccc(F)c1)c1nc2ccccc2s1	4	5	.	36	19	-27
CCNc1nc(NCC)nc(C(=O)NN)n1	0	.	0.18	-6	15	5
CCOC(=O)c1c(C)[nH]c(C)c1C(=O)CSc1nnc(-c2ccncc2)n1Cc1ccccc1	2	-12	1.7	1	11	3
CN(C)c1ccc(NC(=O)CSc2nnc(-c3cccs3)n2Cc2ccco2)cc1	2	-5	-0.064	0	15	-17
CC(NC(=O)C1CCN(c2nnc(-n3cccc3)s2)CC1)C12CC3CC(CC(C3)C1)C2 (stereo not given)	1	-9	0.45	-13	0	-14
C/C(=N\OCC(=O)Nc1ccc2c(c1)OCCO2)c1ccc2c(c1)OCCO2	2	-5	.	23	35	0
Cn1c(O)c(N=NC(=S)Nc2ccccc2F)c2cc(S(=O)(=O)N3CCOCC3)ccc21	4	.	.	74*	.	.
CC(C)c1nnc(SCC(=O)N2CCc3ccccc32)n1C	1	.	0.36	-5	29*	-42
O=C(COC(=O)c1ccccc1NS(=O)(=O)c1ccc(Cl)cc1)NCc1ccccc1	11*	8	.	40	14	-47
CCOc1ccc(Oc2c(/C=N/NC(=O)COc3ccccc3OC)c(C)nn2-c2ccccc2)cc1	1	0	.	67*	9	-10
CCOC(=O)c1c(-c2cccc([N+](=O)[O-])c2)csc1NC(=O)C1CCCCC1	8.6*	.	1.1	11	19	-31
O=C1Nc2ccccc2N(O)N1c1cc(-c2ccccc2Cl)no1	4	-1	-0.061	-6	1	-23
O=C(/C=C(\O)c1ccc(Cl)cc1)C(=O)NNC(=O)C(O)(c1ccccc1)c1ccccc1	0	62*	0.0059	-8	18	-32
Nc1c(C(=O)NCCN2CCOCC2)c2nc3ccccc3nc2n1-c1ccccc1	0	-11	0.65	27	4	-8
Cc1c(C(=O)O)sc(=S)n1CCOc1ccccc1	2	-7	-0.17	4	7	-16
CC(Sc1ccsc1[N+](=O)[O-])C(=O)N1CCN(c2ccccn2)CC1 (stereo not given)	0	.	.	32	.	.
Nc1ncnc(Oc2ccccc2F)c1[N+](=O)[O-]	2	.	.	-24	.	.
C/C(CCC(C)C)=N\NC(=S)Nc1cc(S(=O)(=O)N2CCOCC2)ccc1N1CCOCC1	2	.	.	-14	.	.
CN(C)S(=O)(=O)c1cccc(NC(=O)c2cc3c(=O)n4ccccc4nc3s2)c1	2	1	.	13	1	-6
O=C(CCc1c[nH]c2ccccc12)NCc1ccco1	0	.	.	-7	.	.
SMILES	RAM network inh	Yeast life ext	DAT uptake mod	WT yeast gro inh	Measles CPE	Yeast growth inh
O=S(=O)(NCC1CCCO1)c1ccc(S(=O)(=O)N2CCCC2)cc1 (stereo not given)	0	0	-1.4	-1	21	-24
Cc1ccc2c(c1)c(Sc1ccccc1)c(CC(=O)O)n2C	6	27*	.	-31	9	-48
CCCn1c(/N=C/c2ccc3c(c2)OCO3)nc2ccccc21	0	-3	-0.27	3	32*	-21
Cc1ccc(OCC(=O)NN=C2c3ccccc3-c3ccccc32)cc1	2	-4	-0.53	-4	3	-26
O=C(NC(=S)N1CCCc2ccccc21)c1ccccc1	0	-21	0.15	30	26*	4
S=C(NCCC1=CCCCC1)NCc1ccco1	1	.	.	69*	.	.
Cc1cc(F)c(F)c(C(=O)N2CCC(C)CC2)c1Cl	0	.	.	-15	.	.
COc1ccc(NC(=O)c2ccc(-c3ccccc3Cl)o2)cc1	8.7*	-3	0.12	20	3	-51
Cc1cc(NS(=O)(=O)c2ccc(NC(=O)c3ccco3)cc2)nc(C)n1	1	3	-0.45	5	3	-8
COc1ccc(/C=C/c2nc3cc(-c4ccccc4)ccc3o2)cc1O	5	-1	.	67*	22	1
Cc1cccc(COCC(Cc2ccccc2)N2CCN(C(=O)c3cc(Cl)cc(Cl)c3)CCC2=O)c1 (stereo not given)	11*	12	0.16	55	1	-46
Cc1ccc(S(=O)(=O)N(Cc2ccccc2)c2ccccc2C(=O)NCc2cccnc2)cc1	1	4	.	-5	12	-2
COC(=O)C1=C(O)/C(=C\c2ccc(CNC(=O)C(=O)Nc3ccc(C)cc3)o2)N=C1C	1	-20	0.31	76*	16	-29
COc1ccnc(Oc2ccc(F)cc2)c1C#N	3	.	.	2	.	.
Clc1ccc(Oc2nc(N3CCOCC3)nc(N3CCOCC3)n2)cc1	1	-11	0.79	6	34*	-30
O=c1cc(N2CCCCC2)c(-c2ccccc2)nn1Cc1ccc(Cl)cc1	0	-7	0.79	30	34	-5
Cc1sc(N/N=C/c2cccnc2)nc1-c1ccccc1	0	-17	0.043	-9	83*	-34
Fc1cccc(NC(=S)NCc2ccc(Cl)cc2)c1	1	0	.	54	8	43
O=C1NC[C@@H](Cc2cccc3ccccc23)N(CCc2cc(C(F)(F)F)cc(C(F)(F)F)c2)C1=O	.	.	0.41	.	.	.
CC(C)NC(=S)NC(=O)c1ccc(-c2ccccc2)cc1	8	-7	.	67*	17	-15
COc1cc(OC)cc(C(=O)NN2CCCCC2)c1	2	-4	-1.3	-7	1	-7
O=C1c2ccccc2C(=O)c2c1cccc2N1CCOCC1	1	-20	-1.9	9	29	57*
CCCN1C(=O)c2ccccc2NC1c1ccc(C)cc1 (stereo not given)	-1	.	.	-3	.	.
O=c1/c(=C/c2ccc(O)cc2)sc2nc3cc(Br)cnc3n12	1	.	.	-42	.	.
Cc1ccc(C(C(=O)NC(C)(C)C)N(Cc2cccs2)C(=O)c2ccc3c(c2)OCCO3)cc1 (stereo not given)	1	2	.	72*	10	-22
COc1ccccc1/C=C/C=N\N1CCN(Cc2ccccc2Cl)CC1	0	-2	.	63*	10	-29
O=C(Nc1cccc(N=Cc2cc(Cl)cc(Br)c2O)c1)c1ccco1	-1	7	.	-3	16	56*
